Source: ChEMBL document CHEMBL1125554, “Studies on pyridonecarboxylic acids. 1. Synthesis and antibacterial evaluation of 7-substituted-6-halo-4-oxo-4H-[1,3]thiazeto[3,2-a]quinoline-3-carboxylic acids” (J Med Chem, 1992)
In brackets after ≈: the same amount, converted by molar mass.

How the values were obtained:
Type in all cases: functional
Escherichia coli = assay: In vitro antibacterial activity against Escherichia coli NIH JC-2; details: Escherichia coli; read-out: MIC
Summary of the method: (§1)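 MIC (μg/mL) by 2-fold agar dilution on Sensitivity Test agar, following the Japan Society of Chemotherapy MIC Committee method. Inocula were about 10⁶ cfu/mL. Growth was read after 20 h incubation at 37 °C.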

Klebsiella pneumoniae = assay: In vitro antibacterial activity against Klebsiella pneumoniae K-1966; details: Klebsiella pneumoniae; read-out: MIC; summary of the method: as §1
Pseudomonas aeruginosa = assay: In vitro antibacterial activity against Pseudomonas aeruginosa E-2; details: Pseudomonas aeruginosa; read-out: MIC; summary of the method: as §1
Shigella flexneri = assay: In vitro antibacterial activity against Shigella flexneri 2a EW-10; details: Shigella flexneri; read-out: MIC; summary of the method: as §1
Serratia marcescens = assay: In vitro antibacterial activity against Serratia marcescens IFO 3736; details: Serratia marcescens, IFO 3736; read-out: MIC; summary of the method: as §1
Staphylococcus aureus = assay: In vitro antibacterial activity against Staphylococcus aureus 209P JC-1; details: Staphylococcus aureus; read-out: MIC; summary of the method: as §1
Micrococcus luteus = assay: In vitro antibacterial activity against Micrococcus luteus ATCC 9341; details: Micrococcus luteus, ATCC 9341; read-out: MIC; summary of the method: as §1
Mus musculus [1] = species: Mus musculus; assay: Compound was evaluated for oral efficacy on systemic infections in mice by Escherichia coli KC-14
Summary of the method: (§2)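 Male ddY mice (20 ± 2 g), seven per dose group. Challenge was intraperitoneal, 0.5 mL of bacteria suspended in 5% gastric mucin: E. coli KC-14 at 4.3 × 10⁴ cfu/mL or P. aeruginosa E-2 at 2.88 × 10⁵ cfu/mL. Drug was suspended in 0.5% HPC-SL and given orally 2 h (E. coli) or 1 h (P. aeruginosa) after challenge. ED50 was calculated by Probit from 7-day survival.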

Mus musculus [2] = species: Mus musculus; assay: Compound was evaluated for oral Pseudomonas aeruginosa E-2; summary of the method: as §2

| SMILES | MIC (Escherichia coli) [µg/mL] | MIC (Klebsiella pneumoniae) [µg/mL] | MIC (Pseudomonas aeruginosa) [µg/mL] | MIC (Shigella flexneri) [µg/mL] | MIC (Serratia marcescens) [µg/mL] | MIC (Staphylococcus aureus) [µg/mL] | MIC (Micrococcus luteus) [µg/mL] | ED50 (Mus musculus [1]) [mg/kg] | ED50 (Mus musculus [2]) [mg/kg] |
| --- | --- | --- | --- | --- | --- | --- | --- | --- | --- |
| Cl.O.O=C(O)c1c2n(c3cc(N4CCNCC4)c(F)cc3c1=O)CS2 | 0.1 | 0.05 | 0.78 | 0.025 | 0.1 | 0.05 | 25 | – | – |
| CCOC(=O)c1c2n(c3cc(N4CCN(C)CC4)c(F)cc3c1=O)C(c1ccccc1)S2 (centres undefined) | – | – | – | – | – | – | – | 0.89 | 18.1 |
| CC1Sc2c(C(=O)O)c(=O)c3cc(Cl)c(N4CCNCC4)cc3n21 (centres undefined) | 0.05 (≈ 0.137 µM) | 0.025 (≈ 0.0683 µM) | 1.56 (≈ 4.26 µM) | 0.0125 (≈ 0.0342 µM) | 0.1 (≈ 0.273 µM) | 0.1 (≈ 0.273 µM) | 1.56 (≈ 4.26 µM) | – | – |
| CN1CCN(c2cc3c(cc2F)c(=O)c(C(=O)O)c2n3C(c3ccc(F)cc3F)S2)CC1 (centres undefined) | 0.39 (≈ 0.845 µM) | 0.78 (≈ 1.69 µM) | 3.13 (≈ 6.78 µM) | 0.78 (≈ 1.69 µM) | 12.5 (≈ 27.1 µM) | 1.56 (≈ 3.38 µM) | 6.25 (≈ 13.5 µM) | – | – |
| O=C(O)c1c2n(c3cc(N4CCNCC4)c(F)cc3c1=O)C(c1ccccc1F)S2 (centres undefined) | 0.39 (≈ 0.908 µM) | 0.78 (≈ 1.82 µM) | 3.13 (≈ 7.29 µM) | 0.78 (≈ 1.82 µM) | 12.5 (≈ 29.1 µM) | 1.56 (≈ 3.63 µM) | 12.5 (≈ 29.1 µM) | – | – |
| CCOC(=O)c1c2n(c3cc(N4CCN(CC(C)=O)CC4)c(F)cc3c1=O)C(C)S2 (centres undefined) | – | – | – | – | – | – | – | 0.78 | 27 |
| CC1Sc2c(C(=O)O)c(=O)c3cc(F)c(-n4ccnc4)cc3n21 (centres undefined) | 0.2 (≈ 0.604 µM) | 0.1 (≈ 0.302 µM) | 3.13 (≈ 9.45 µM) | 0.1 (≈ 0.302 µM) | 0.78 (≈ 2.35 µM) | 0.39 (≈ 1.18 µM) | 6.25 (≈ 18.9 µM) | – | – |

The next lines start with results.

| MIC (Escherichia coli) [µg/mL] | MIC (Klebsiella pneumoniae) [µg/mL] | MIC (Pseudomonas aeruginosa) [µg/mL] | MIC (Shigella flexneri) [µg/mL] | MIC (Serratia marcescens) [µg/mL] | MIC (Staphylococcus aureus) [µg/mL] | MIC (Micrococcus luteus) [µg/mL] | SMILES | ED50 (Mus musculus [1]) [mg/kg] | ED50 (Mus musculus [2]) [mg/kg] |
| --- | --- | --- | --- | --- | --- | --- | --- | --- | --- |
| 0.05 (≈ 0.128 µM) | 0.05 (≈ 0.128 µM) | 0.78 (≈ 2 µM) | 0.025 (≈ 0.0642 µM) | 0.19 (≈ 0.488 µM) | 0.05 (≈ 0.128 µM) | 1.56 (≈ 4.01 µM) | C=CCN1CCN(c2cc3c(cc2F)c(=O)c(C(=O)O)c2n3C(C)S2)CC1 (centres undefined) | – | – |
| 0.2 (≈ 0.547 µM) | 0.2 (≈ 0.547 µM) | 1.56 (≈ 4.26 µM) | 0.1 (≈ 0.273 µM) | 0.39 (≈ 1.07 µM) | 0.2 (≈ 0.547 µM) | 6.25 (≈ 17.1 µM) | CN1CCN(c2cc3c(cc2Cl)c(=O)c(C(=O)O)c2n3CS2)CC1 | – | – |
| 0.025 (≈ 0.0608 µM) | 0.025 (≈ 0.0608 µM) | 0.2 (≈ 0.486 µM) | 0.025 (≈ 0.0608 µM) | 0.05 (≈ 0.122 µM) | 0.2 (≈ 0.486 µM) | 3.13 (≈ 7.61 µM) | O=C(O)c1c2n(c3cc(N4CCNCC4)c(F)cc3c1=O)C(c1ccccc1)S2 (centres undefined) | – | – |
| – | – | – | – | 0.78 (≈ 2.07 µM) | 0.2 (≈ 0.53 µM) | – | CCC1Sc2c(C(=O)O)c(=O)c3cc(F)c(N4CCN(C)CC4)cc3n21 (centres undefined) | – | – |
| 0.025 (≈ 0.0582 µM) | 0.0125 (≈ 0.0291 µM) | 0.39 (≈ 0.908 µM) | 0.025 (≈ 0.0582 µM) | 0.39 (≈ 0.908 µM) | 0.2 (≈ 0.466 µM) | 1.56 (≈ 3.63 µM) | O=C(O)c1c2n(c3cc(N4CCNCC4)c(F)cc3c1=O)C(c1ccc(F)cc1)S2 (centres undefined) | – | – |
| 0.1 (≈ 0.254 µM) | 0.1 (≈ 0.254 µM) | 1.56 (≈ 3.97 µM) | 0.05 (≈ 0.127 µM) | 0.39 (≈ 0.991 µM) | 0.1 (≈ 0.254 µM) | 0.78 (≈ 1.98 µM) | CC1Sc2c(C(=O)O)c(=O)c3cc(F)c(N4CCN(CCO)CC4)cc3n21 (centres undefined) | – | – |
| 0.1 (≈ 0.285 µM) | 0.1 (≈ 0.285 µM) | 0.39 (≈ 1.11 µM) | 0.1 (≈ 0.285 µM) | 0.39 (≈ 1.11 µM) | 0.1 (≈ 0.285 µM) | 1.56 (≈ 4.45 µM) | CC1Sc2c(C(=O)O)c(=O)c3cc(F)c(N4CCOCC4)cc3n21 (centres undefined) | – | – |
| 0.025 (≈ 0.0688 µM) | 0.025 (≈ 0.0688 µM) | 0.39 (≈ 1.07 µM) | 0.0125 (≈ 0.0344 µM) | 0.05 (≈ 0.138 µM) | 0.1 (≈ 0.275 µM) | 1.56 (≈ 4.29 µM) | CC1Sc2c(C(=O)O)c(=O)c3cc(F)c(N4CCN(C)CC4)cc3n21 (centres undefined) | 0.97 | 8.84 |
| 0.1 (≈ 0.263 µM) | 0.025 (≈ 0.0658 µM) | 1.56 (≈ 4.11 µM) | 0.1 (≈ 0.263 µM) | 0.1 (≈ 0.263 µM) | 0.2 (≈ 0.526 µM) | 3.13 (≈ 8.24 µM) | CC1Sc2c(C(=O)O)c(=O)c3cc(Cl)c(N4CCN(C)CC4)cc3n21 (centres undefined) | – | – |
